ChEMBL document CHEMBL4261537, “Synthesis and pharmacological evaluation of multi-functional homoisoflavonoid derivatives as potent inhibitors of monoamine oxidase B and cholinesterase for the treatment of Alzheimer's disease” (Medchemcomm, 2017)

Key:
Acetylcholinesterase [1] = target: T1, Acetylcholinesterase (Electrophorus electricus, UniProt O42275); assay: Inhibition of electric eel AChE using acetylthiocholine iodide as substrate preincubated for 5 mins followed by substrate addition measured at 1 to 3 mins time interval by Ellman's method
Cholinesterase [2] = target: T2, Cholinesterase (Equus caballus, UniProt P81908); assay: Inhibition of equine serum BuChE using S-butyrylthiocholine iodide as substrate preincubated for 5 mins followed by substrate addition measured at 1 to 3 mins time interval by Ellman's method; format: ADME
[3] = Selectivity index, ratio of IC50 for equine serum BuChE to IC50 for electric eel AChE
[4] = target: T3, Amine oxidase [flavin-containing] B (Homo sapiens, UniProt P27338); assay: Inhibition of recombinant human MAO-B assessed as reduction in H2O2 production using p-tyramine as substrate preincubated for 15 mins followed by substrate addition by Amplex red reagent based fluorescence assay
T3 sequence (P27338 whole entry): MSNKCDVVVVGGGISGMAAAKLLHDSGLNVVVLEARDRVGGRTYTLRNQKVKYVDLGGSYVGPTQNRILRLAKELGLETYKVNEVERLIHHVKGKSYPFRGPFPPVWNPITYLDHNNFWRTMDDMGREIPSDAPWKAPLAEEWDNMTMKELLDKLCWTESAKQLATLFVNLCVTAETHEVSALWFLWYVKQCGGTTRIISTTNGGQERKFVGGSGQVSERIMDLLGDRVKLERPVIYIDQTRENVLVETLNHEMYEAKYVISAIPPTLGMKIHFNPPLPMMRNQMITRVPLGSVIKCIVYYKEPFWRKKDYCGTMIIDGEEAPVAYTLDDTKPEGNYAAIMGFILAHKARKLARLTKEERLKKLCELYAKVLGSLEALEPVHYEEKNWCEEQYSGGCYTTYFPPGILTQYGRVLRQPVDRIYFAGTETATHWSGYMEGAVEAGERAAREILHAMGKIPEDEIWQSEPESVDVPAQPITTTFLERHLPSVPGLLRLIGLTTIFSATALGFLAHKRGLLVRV
How it was run: (§1)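 Human MAO-A or MAO-B, each set to the same control reaction velocity. Preincubated with compound 15 min at 37°C in the dark, in sodium phosphate buffer with DMSO. Then 200 μM Amplex Red (final) added with 1 U/mL HRP and 1 mM p-tyramine. Run in triplicate, mean ± SD.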

[5] = target: T4, Amine oxidase [flavin-containing] A (Homo sapiens, UniProt P21397); assay: Inhibition of recombinant human MAO-A assessed as reduction in H2O2 production using p-tyramine as substrate preincubated for 15 mins followed by substrate addition by Amplex red reagent based fluorescence assay
T4 sequence (P21397 whole entry): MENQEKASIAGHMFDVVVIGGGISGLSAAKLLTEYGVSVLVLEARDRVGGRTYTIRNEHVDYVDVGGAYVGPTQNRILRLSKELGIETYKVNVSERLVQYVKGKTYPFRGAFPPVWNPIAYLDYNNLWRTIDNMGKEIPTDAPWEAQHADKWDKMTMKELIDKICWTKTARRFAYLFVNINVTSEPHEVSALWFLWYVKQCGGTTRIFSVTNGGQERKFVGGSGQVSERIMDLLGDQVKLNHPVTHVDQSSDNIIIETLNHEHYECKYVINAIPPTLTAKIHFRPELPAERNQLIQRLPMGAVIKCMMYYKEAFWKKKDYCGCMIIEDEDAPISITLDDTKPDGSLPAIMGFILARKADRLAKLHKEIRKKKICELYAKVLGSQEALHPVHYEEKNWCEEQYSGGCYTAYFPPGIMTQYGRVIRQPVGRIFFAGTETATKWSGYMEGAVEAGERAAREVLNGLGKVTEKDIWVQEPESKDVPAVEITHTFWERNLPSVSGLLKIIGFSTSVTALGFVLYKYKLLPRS

Homo sapiens [6] = species on record: Homo sapiens; assay: Selectivity index, ratio of IC50 for recombinant human MAO-A to IC50 for recombinant human MAO-B
Acetylcholinesterase [7] = target: Acetylcholinesterase (Homo sapiens, UniProt P22303); assay: Inhibition of human erythrocytes AChE using acetylthiocholine iodide as substrate preincubated for 5 mins followed by substrate addition measured at 1 to 3 mins time interval by Ellman's method
Cholinesterase [8] = target: T5, Cholinesterase (Homo sapiens, UniProt P06276); assay: Inhibition of human serum BuChE using S-butyrylthiocholine iodide as substrate preincubated for 5 mins followed by substrate addition measured at 1 to 3 mins time interval by Ellman's method; format: ADME
Homo sapiens [9] = species on record: Homo sapiens; assay: Selectivity index, ratio of IC50 for human serum BuChE to IC50 for human erythrocytes AChE
Acetylcholinesterase [10] = target: T1, Acetylcholinesterase; assay: Mixed-type inhibition of electric eel AChE using varying levels of acetylthiocholine iodide as substrate measured at 1 to 3 mins time interval by Lineweaver-Burk plot analysis
How it was run: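 Electric eel AChE assayed by Ellman's method at […] substrate 0.05-0.25 mM, without inhibitor and with inhibitor at 0.5, 1.0 or 2.0 μM; activity read at 0, 1, 2, 3 min. Lineweaver–Burk plots built; their slopes plotted against inhibitor concentration, Ki taken as the negative x-axis intercept.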

[11] = target: T3, Amine oxidase [flavin-containing] B; assay: Time-dependent inhibition of recombinant human MAO-B at 0.003 uM using p-tyramine as substrate preincubated for 15 to 60 mins followed by substrate addition and compound dilution to IC50 by Amplex red reagent based fluorescence assay
[12] = target: T3, Amine oxidase [flavin-containing] B; assay: Reversible inhibition of recombinant human MAO-B at 0.003 uM using p-tyramine as substrate preincubated for 15 to 60 mins followed by substrate addition and compound dilution to IC50 by Amplex red reagent based fluorescence assay
[13] = target: T3, Amine oxidase [flavin-containing] B; assay: Non-competitive inhibition of recombinant human MAO-B assessed as reduction in H2O2 production at 0.015 to 0.06 uM using p-tyramine as substrate preincubated for 15 mins followed by substrate addition by Lineweaver-Burk plot analysis
[14] = Effective permeability of the compound at 0.1 mg/ml after 16 hrs by PAMPA; format: ADME; conditions: read-out: Peff
How it was run: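 Porcine brain lipid in dodecane (20 mg/mL) coated on PVDF filter. Compound stock 5 mg/mL in DMSO, diluted 50-fold into PBS/EtOH (70:30) to 0.1 mg/mL in donor wells; acceptor holds PBS/EtOH (70:30). Incubated 16 h at 25°C. UV plate read at five wavelengths, four wells, at least three runs. Pe derived from acceptor absorbance versus theoretical equilibrium absorbance.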

Mus musculus [15] = assay: Acute toxicity in Kunming mouse assessed as fatality up to 2000 mg/kg, po administered as single dose up to 2 weeks; format: organism-based; conditions: in vivo, 336 h
How it was run: (§2)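 Male Kunming mice (18-22g), acclimatised 4 days, fasted 12 h; single oral dose of 677, 1333 or 2000 mg/kg suspended in 0.5% CMC-Na (0.4 ml per mouse), vehicle group 0 mg/kg; 20 mice in 4 groups. Watched continuously for 4 h for abnormal behaviour and deaths, then intermittently to 24 h; observation over 14 days.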

Mus musculus [16] = assay: Acute toxicity in Kunming mouse assessed as change in body weight up to 2000 mg/kg, po administered as single dose up to 2 weeks; format: organism-based; conditions: in vivo, 336 h
Mus musculus [17] = assay: Acute toxicity in Kunming mouse assessed as change in mental behavior up to 2000 mg/kg, po administered as single dose up to 2 weeks; format: organism-based; conditions: in vivo, 336 h; how it was run: as §2
Mus musculus [18] = assay: Acute toxicity in Kunming mouse assessed as damage to heart up to 2000 mg/kg, po administered as single dose measured after 14 days; format: organism-based; conditions: in vivo, 336 h
How it was run: (§3)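 Male Kunming mice given one oral dose (0, 677, 1333, 2000 mg/kg) in 0.5% CMC-Na after a 12 h fast; after 14 days of observation, animals sacrificed and liver, heart and kidneys visually examined for damage.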

Mus musculus [19] = assay: Acute toxicity in Kunming mouse assessed as damage to kidney up to 2000 mg/kg, po administered as single dose measured after 14 days; format: organism-based; conditions: in vivo, 336 h; how it was run: as §3
Mus musculus [20] = assay: Acute toxicity in Kunming mouse assessed as damage to liver up to 2000 mg/kg, po administered as single dose measured after 14 days; format: organism-based; conditions: in vivo, 336 h; how it was run: as §3
[21] = target: T4, Amine oxidase [flavin-containing] A; assay: Inhibition of recombinant human MAO-A assessed as reduction in H2O2 production at 100 uM using p-tyramine as substrate preincubated for 15 mins followed by substrate addition by Amplex red reagent based fluorescence assay
How it was run: as §1, with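 “p-tyramine. Resorufin fluorescence read at 37°C (ex 545/em 590 nm), background from enzyme-free wells subtracted.” for “p-tyramine.”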

Cholinesterase [22] = target: T5, Cholinesterase; assay: Inhibition of human serum BuChE at 100 uM using S-butyrylthiocholine iodide as substrate preincubated for 5 mins followed by substrate addition measured at 1 to 3 mins time interval by Ellman's method
How it was run: (§4)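 Ellman assay: compound diluted in 50 mM Tris-HCl pH 8.0 with 0.1 M NaCl, 0.02 M MgCl2 (DMSO 1%). Preincubated 5 min at 37°C with 1.5 mM DTNB and BuChE (0.12 U/mL in Tris with 0.1% BSA); 15 mM S-butyrylthiocholine iodide added; absorbance at 405 nm read at 0, 1, 2, 3 min.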

[23] = target: T3, Amine oxidase [flavin-containing] B; assay: Inhibition of recombinant human MAO-B assessed as reduction in H2O2 production at 100 uM using p-tyramine as substrate preincubated for 15 mins followed by substrate addition by Amplex red reagent based fluorescence assay
How it was run: as §1, with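 “p-tyramine. Resorufin fluorescence read at 37°C (ex 545/em 590 nm), background from enzyme-free wells subtracted.” for “p-tyramine.”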

Cholinesterase [24] = target: T2, Cholinesterase; assay: Inhibition of equine serum BuChE at 100 uM using S-butyrylthiocholine iodide as substrate preincubated for 5 mins followed by substrate addition measured at 1 to 3 mins time interval by Ellman's method; conditions: horse; how it was run: as §4

T5 sequence (P06276 whole entry): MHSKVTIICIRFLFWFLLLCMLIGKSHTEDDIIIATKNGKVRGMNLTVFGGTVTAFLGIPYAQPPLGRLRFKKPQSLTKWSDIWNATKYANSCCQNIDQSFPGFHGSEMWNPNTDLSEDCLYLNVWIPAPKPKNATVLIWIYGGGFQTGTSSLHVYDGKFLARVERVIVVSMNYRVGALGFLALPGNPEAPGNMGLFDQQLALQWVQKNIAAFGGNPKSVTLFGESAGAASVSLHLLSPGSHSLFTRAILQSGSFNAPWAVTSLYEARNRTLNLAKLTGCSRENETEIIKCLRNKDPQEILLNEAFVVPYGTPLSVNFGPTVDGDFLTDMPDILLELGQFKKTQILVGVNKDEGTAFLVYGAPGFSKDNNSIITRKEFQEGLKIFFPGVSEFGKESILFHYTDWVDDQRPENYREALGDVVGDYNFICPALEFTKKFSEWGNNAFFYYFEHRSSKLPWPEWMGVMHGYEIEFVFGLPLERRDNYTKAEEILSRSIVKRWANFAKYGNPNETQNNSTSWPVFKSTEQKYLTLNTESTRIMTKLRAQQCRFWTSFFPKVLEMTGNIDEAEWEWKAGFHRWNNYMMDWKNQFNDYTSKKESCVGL
Sequence of Acetylcholinesterase (Homo sapiens, UniProt P22303) (P22303 whole entry): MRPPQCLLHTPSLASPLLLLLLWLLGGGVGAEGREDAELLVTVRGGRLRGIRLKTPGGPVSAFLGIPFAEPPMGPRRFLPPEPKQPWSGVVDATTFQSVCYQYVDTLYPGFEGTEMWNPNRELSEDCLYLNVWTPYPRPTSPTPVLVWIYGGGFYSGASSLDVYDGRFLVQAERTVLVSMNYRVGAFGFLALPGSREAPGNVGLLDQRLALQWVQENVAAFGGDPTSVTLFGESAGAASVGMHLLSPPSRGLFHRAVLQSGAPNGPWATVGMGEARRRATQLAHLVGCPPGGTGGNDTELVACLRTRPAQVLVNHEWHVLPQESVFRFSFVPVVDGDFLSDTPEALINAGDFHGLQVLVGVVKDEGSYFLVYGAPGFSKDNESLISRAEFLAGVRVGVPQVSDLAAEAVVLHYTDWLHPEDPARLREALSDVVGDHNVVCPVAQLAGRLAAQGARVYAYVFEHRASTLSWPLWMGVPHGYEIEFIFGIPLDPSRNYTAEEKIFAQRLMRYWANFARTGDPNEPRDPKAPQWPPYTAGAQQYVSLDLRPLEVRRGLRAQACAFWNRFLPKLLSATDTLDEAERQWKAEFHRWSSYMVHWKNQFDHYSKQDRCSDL
T2 sequence (P81908 whole entry): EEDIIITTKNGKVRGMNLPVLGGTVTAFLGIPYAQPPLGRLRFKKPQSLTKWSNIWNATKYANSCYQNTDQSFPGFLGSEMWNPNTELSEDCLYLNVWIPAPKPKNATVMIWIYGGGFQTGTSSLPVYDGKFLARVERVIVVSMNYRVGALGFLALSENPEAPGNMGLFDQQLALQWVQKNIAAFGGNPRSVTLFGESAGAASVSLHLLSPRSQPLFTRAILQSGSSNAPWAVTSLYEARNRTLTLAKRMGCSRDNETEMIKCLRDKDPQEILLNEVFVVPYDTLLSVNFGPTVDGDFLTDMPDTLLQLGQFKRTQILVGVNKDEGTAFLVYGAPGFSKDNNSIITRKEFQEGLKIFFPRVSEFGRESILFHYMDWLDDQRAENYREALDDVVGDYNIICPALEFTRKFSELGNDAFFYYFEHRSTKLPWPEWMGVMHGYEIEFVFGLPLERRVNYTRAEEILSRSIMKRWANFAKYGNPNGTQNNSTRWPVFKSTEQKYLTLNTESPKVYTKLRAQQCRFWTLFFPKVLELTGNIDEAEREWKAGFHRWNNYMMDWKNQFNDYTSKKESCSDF
T1 sequence (O42275 whole entry): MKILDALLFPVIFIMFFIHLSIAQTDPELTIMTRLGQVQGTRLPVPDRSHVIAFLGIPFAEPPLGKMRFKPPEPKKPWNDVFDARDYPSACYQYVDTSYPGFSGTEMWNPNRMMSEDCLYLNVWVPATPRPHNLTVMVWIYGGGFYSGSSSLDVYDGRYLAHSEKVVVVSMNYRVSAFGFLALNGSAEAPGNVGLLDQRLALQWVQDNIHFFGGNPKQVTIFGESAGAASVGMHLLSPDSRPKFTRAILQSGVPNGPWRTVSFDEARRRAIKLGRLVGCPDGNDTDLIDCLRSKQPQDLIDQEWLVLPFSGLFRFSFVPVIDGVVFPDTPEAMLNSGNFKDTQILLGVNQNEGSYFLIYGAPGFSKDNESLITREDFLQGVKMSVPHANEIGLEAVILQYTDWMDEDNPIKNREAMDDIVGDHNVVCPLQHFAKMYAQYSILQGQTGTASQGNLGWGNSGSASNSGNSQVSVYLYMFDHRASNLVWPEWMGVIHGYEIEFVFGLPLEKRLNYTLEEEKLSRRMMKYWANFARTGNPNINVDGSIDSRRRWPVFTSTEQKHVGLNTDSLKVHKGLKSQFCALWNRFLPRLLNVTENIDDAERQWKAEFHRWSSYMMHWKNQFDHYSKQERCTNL

| Compound | IC50 (Acetylcholinesterase [1]) [µM] | IC50 (Cholinesterase [2]) [µM] | Ratio IC50 [3] | IC50 [4] [µM] | IC50 [5] [µM] | Ratio IC50 (Homo sapiens [6]) | IC50 (Acetylcholinesterase [7]) [µM] | IC50 (Cholinesterase [8]) [µM] | Ratio IC50 (Homo sapiens [9]) | inhibition (INH) [21] | also measured |
| --- | --- | --- | --- | --- | --- | --- | --- | --- | --- | --- | --- |
| CN(C)CCOc1ccc(/C=C2\COc3ccccc3C2=O)cc1 | 0.89 | 28.7 | 32.3 | 0.0372 | 38.1 | 1024 | 0.657 | 9.31 | 14.2 |  | Ki (Acetylcholinesterase [10]): 0.404 µM; TDI [11]: Not Active; inhibition (INH) [12]: Active; Ki [13]: 0.551 µM; Papp at 16 h, 0.1 mg/ml [14]: 10.6 ×10⁻⁶ cm/s; Activity (Mus musculus [15]): Non-Toxic; Activity (Mus musculus [16]): Non-Toxic; Activity (Mus musculus [17]): Non-Toxic; Activity (Mus musculus [18]): Non-Toxic; Activity (Mus musculus [19]): Non-Toxic; Activity (Mus musculus [20]): Non-Toxic |
| O=C1/C(=C/c2ccc(OCCCN3CCN(Cc4ccccc4)CC3)cc2)COc2ccccc21 | 1.02 | 89.5 | 87.8 | 38.6 |  | > 2.59 | 4.72 |  | > 21.2 | Not Active | inhibition (INH) (Cholinesterase [22]): Not Active |
| CCN(CC)CCOc1ccc(/C=C2\COc3ccccc3C2=O)cc1 | 1.03 | 28.9 | 28 | 0.0381 | 46.6 | 1220 | 3.29 | 23.6 | 7.17 |  |  |
| CCN(CC)CCOc1cccc(/C=C2\COc3ccccc3C2=O)c1 | 4.16 | 1.68 | 0.403 | 0.824 | 80 | 97.1 | 30.3 | 10.3 | 0.34 |  |  |
| CCN(CC)CCCOc1ccccc1/C=C1\COc2ccccc2C1=O | 54.8 | 4.89 | 0.0892 |  |  |  |  |  |  | Not Active | inhibition (INH) [23]: Not Active |
| O=C1/C(=C/c2ccc(OCCCCCCN3CCN(Cc4ccccc4)CC3)cc2)COc2ccccc21 | 60.8 |  | > 1.65 | > 100 |  | > 1 |  |  |  | Not Active | inhibition (INH) (Cholinesterase [24]): Not Active |
| CCN(CC)CCCCOc1ccc(/C=C2\COc3ccccc3C2=O)cc1 | 6.1 | 4.61 | 0.756 | 2.86 | 52.9 | 18.5 | 14.1 | 11.3 | 0.801 |  |  |
| O=C1/C(=C/c2ccc(O)cc2)COc2ccccc21 | 44.4 |  | > 2.25 | 0.242 |  | > 413 | 99.9 |  | 1.01 | Not Active | inhibition (INH) (Cholinesterase [24]): Not Active; inhibition (INH) (Cholinesterase [22]): Not Active |
| CCN(CC)CCCCCCOc1ccc(/C=C2\COc3ccccc3C2=O)cc1 | 3.75 | 4.83 | 1.29 | 2.9 | 37.8 | 13.1 | 1.85 | 4.25 | 2.3 |  |  |
| CN(CCCCCCOc1ccc(/C=C2\COc3ccccc3C2=O)cc1)Cc1ccccc1 | 1.77 | 50.7 | 28.7 | > 100 |  | > 1 | 40.9 | 20 | 0.489 | Not Active |  |
| CN(C)CCCOc1cccc(/C=C2\COc3ccccc3C2=O)c1 | 4.97 | 2.16 | 0.435 | 0.0484 | 93.7 | 1940 | 25.7 | 39.3 | 1.53 |  |  |
| CN(C)CCOc1cccc(/C=C2\COc3ccccc3C2=O)c1 | 1.04 | 8.37 | 8.05 | 0.571 | 38 | 66.5 | 1.41 | 4.44 | 3.15 |  |  |
